Screening data (PubChem BioAssay)
GASC1 inh: KDM4C (human) demethylase inhibition; GST-KDM4C 2-372, H3K9me3 peptide, LANCE TR-FRET; inhibition, % at 12.5 µM; 96,000 compounds, 0.15% hits; AID 720574;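 active = mean replicate inhibition above about 25%, with at least 55% of replicates also reaching it, limit read from the data, passing the limit was not always enough; inconclusive = only one of those two conditions met; inactive = neither condition met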
Target sequence (Q9H3R0 2-372 limits assumed): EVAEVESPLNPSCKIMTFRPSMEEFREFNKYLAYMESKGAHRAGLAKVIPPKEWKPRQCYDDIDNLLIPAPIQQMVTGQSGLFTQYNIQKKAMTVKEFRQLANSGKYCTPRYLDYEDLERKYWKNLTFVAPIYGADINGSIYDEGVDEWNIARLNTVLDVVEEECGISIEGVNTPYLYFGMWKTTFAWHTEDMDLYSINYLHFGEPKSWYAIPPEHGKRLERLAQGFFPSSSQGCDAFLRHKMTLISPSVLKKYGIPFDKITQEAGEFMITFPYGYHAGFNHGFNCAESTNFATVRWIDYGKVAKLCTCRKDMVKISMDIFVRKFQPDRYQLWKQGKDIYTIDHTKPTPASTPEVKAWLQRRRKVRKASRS
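Material: GST-tagged GASC-1 (JMJD2C) catalytic fragment, aa 2-372 / Quantity: enzyme final amount 10 nM / Medium: HEPES buffer, pH 7.5, plus ascorbate / Doses: one test concentration per compound / Incubation: 30 min reaction, 60 min detection, RT / Measured by: LANCE TR-FRET / Read-out: inhibition from TR-FRET ratio decrease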
IDH1 R132H inh: inhibitors of human IDH1 R132H. O75874. IDH1 R132H reductase, diaphorase/resazurin fluorescence, 60 min. 70,000 compounds, 0.18% hits. inhibition, % at 10 µM; in the data active = inhibition above about 34%; inconclusive = no clear call, values can overlap the other calls; inactive = below about 11%
T cruzi growth-1: inhibitors of T. cruzi proliferation; T. cruzi beta-gal in NIH3T3, GalScreen luminescence, 90 h; inhibition, % at 8.34 µM; 77,000 compounds, 5.9% hits;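 active = mean inhibition above about 93%, with at least 55% of replicates each passing it, limit read from the data, passing the limit was not always enough; inconclusive = only one of those two conditions holds; inactive = neither condition holds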
T cruzi growth-2: blocks T. cruzi growth in NIH3T3 host cells | 5,600 compounds, 72% hits | shares compounds with T cruzi growth-1 | T. cruzi beta-gal in NIH3T3, GalScreen luminescence, 90 h | inhibition, % at 8.35 µM;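 active = mean replicate inhibition above about 95% and at least 55% of replicates individually reaching it, limit read from the data; inconclusive = only one of the two criteria is met; inactive = neither criterion is met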
T cruzi growth-3: inhibitors of T. cruzi proliferation. shares compounds with T cruzi growth-1. AID 651740. inhibition, % at 2.09 µM. 5,600 compounds, 21% hits. T. cruzi beta-gal in NIH3T3, GalScreen luminescence, 90 h;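 active = mean inhibition above about 95%, with at least 55% of replicates also reaching it, limit read from the data; inconclusive = meets just one of the two conditions; inactive = meets neither condition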
NIH3T3 tox: kills mouse NIH/3T3 fibroblasts | shares compounds with T cruzi growth-1 | NIH/3T3 viability, CellTiter-Glo ATP luminescence, 90 h | cytotoxicity (signal decrease), % at 8.35 µM | 5,600 compounds, 14% hits | AID 651742;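 active = mean signal decrease across replicates above about 35% based on untreated-well scatter, with enough replicates individually passing, limit read from the data; inconclusive = no rule stated though some were filed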
3T3 cytotox 2: cytotoxicity in mouse NIH/3T3 fibroblasts; shares compounds with T cruzi growth-1; NIH/3T3 viability, CellTiter-Glo ATP luminescence, 90 h; inhibition, % at 24.9 µM; 5,600 compounds, 56% hits;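 active = mean loss of cell viability signal at or above a set limit, and enough replicates individually reaching it; inconclusive = meets only the mean limit or only the replicate share; inactive = meets neither condition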
Numbers stand for hits; - = inactive; ? = inconclusive; . = no result shown; + = active, no number. The sample as a whole holds a higher share of hits than the screen did.

SMILES	GASC1 inh	IDH1 R132H inh	T cruzi growth-1	T cruzi growth-2	T cruzi growth-3	NIH3T3 tox	3T3 cytotox 2
COc1ccc(-c2ccc3c(c2)O[C@H](CN(C)C(=O)Nc2ccccc2F)[C@H](C)CN([C@@H](C)CO)S3(=O)=O)cc1	-	-	96	105	-	-	72
O=C(C[C@@H]1C[C@@H]2c3cc(NC(=O)CC4CC4)ccc3O[C@@H]2[C@@H](CO)O1)NCc1cccnc1	-	-	99.9	112.9	-	-	-
C[C@H](O)C#Cc1ccc2c(c1)O[C@H](CN(C)Cc1cncnc1)[C@@H](C)CN([C@@H](C)CO)S2(=O)=O	-	-	-	.	.	.	.
Cc1ccc(S(=O)(=O)N2CC[C@@H]3[C@H](CO)Nc4ccc(-c5cccc(C(=O)N(C)C)c5)cc4[C@@H]32)cc1	-	.	-	.	.	.	.
COc1cccc(OC)c1C(=O)NCCCO	.	-	.	.	.	.	.
COc1ccc(S(=O)(=O)N(C)C[C@@H]2OCCCC[C@H](C)Oc3ccc(NS(=O)(=O)c4ccccc4)cc3C(=O)N([C@@H](C)CO)C[C@H]2C)cc1	-	.	-	.	.	.	.
C[C@@H]1CN([C@@H](C)CO)C(=O)c2cccc(NC(=O)c3ccncc3)c2O[C@H]1CN(C)Cc1ccc(C(=O)O)cc1	-	.	.	.	.	.	.
CO[C@@H]1CN(C)C(=O)c2cc(NS(=O)(=O)c3ccccc3F)ccc2OC[C@H](C)NC[C@H]1C	-	-	-	.	.	.	.
C[C@@H]1CCCCO[C@H](CN(C)Cc2ccncc2)[C@H](C)CN([C@H](C)CO)C(=O)c2cc(NC(=O)CCC(F)(F)F)ccc2O1	-	-	96	-	-	-	-
COc1ccc(CN(C)C[C@@H]2OCCCC[C@@H](C)Oc3ccc(NC(=O)Nc4ccccc4)cc3C(=O)N([C@H](C)CO)C[C@H]2C)cc1	-	.	110.5	?	-	-	104.2
COc1cc(OC)cc(-c2nnc(SCC(=O)Nc3ccc(F)cc3)o2)c1	.	-	.	.	.	.	.
CCn1c(=O)c(C(=O)NCCO)c(O)c2ccccc21	.	-	.	.	.	.	.
O=C(Nc1ccc(I)cc1C(=O)NCc1cccnc1)c1ccco1	.	-	.	.	.	.	.
CN1C(=O)c2cc(NS(=O)(=O)c3ccc(Cl)cc3)ccc2OC[C@H]2O[C@@H](CC(=O)N3CCc4ccccc4C3)CC[C@@H]21	-	.	113.4	103.8	-	-	70.9
COCCNC[C@H]1[C@@H](c2ccccc2)[C@@H](CO)N1c1nc(C)c(C)s1	-	.	103.0	-	-	-	-
OC[C@H]1[C@@H](c2ccc(C#Cc3ccccc3F)cc2)[C@H]2CN(Cc3cncnc3)CCCCN21	-	.	-	.	.	.	.
O=C(Nc1ccccc1)N1CCCCN2[C@@H](CO)[C@H](c3ccc(-c4ccccc4F)cc3)[C@@H]2C1	-	.	-	.	.	.	.
O=C(NCc1nc(-c2ccccc2)no1)c1ccc2ccccc2c1	.	-	.	.	.	.	.
C[C@H]1CN([C@@H](C)CO)S(=O)(=O)c2ccc(C#Cc3cccc(F)c3)cc2O[C@H]1CN(C)S(=O)(=O)c1cn(C)cn1	-	-	96	97	-	-	29
Cc1ccc(S(=O)(=O)N2CC[C@@H]3[C@H](CO)Nc4ccc(-c5ccccc5F)cc4[C@@H]32)cc1	-	.	112	102	110	40	60
CC(C)CC#Cc1ccc2c(c1)O[C@@H](CN(C)C(=O)C1CCCCC1)[C@@H](C)CN([C@H](C)CO)S2(=O)=O	-	.	115	96	116	-	105
C#CCN1C(=O)C(O)(CC(=O)c2ccc(C)o2)c2ccccc21 (stereo unspecified)	.	-	.	.	.	.	.
COc1ccc(S(=O)(=O)N(C)C[C@H]2Oc3cc(-c4ccccc4OC)ccc3S(=O)(=O)N([C@H](C)CO)C[C@@H]2C)cc1	-	.	122.8	100.5	-	46.6	57.3
COc1cc(OC)c(C2=NOC(C(=O)NCC3CCCO3)C2)cc1Cl (stereo unspecified)	.	-	.	.	.	.	.
C[C@@H]1CN([C@H](C)CO)C(=O)c2cc(C#CCN(C)C)cnc2O[C@H]1CN(C)Cc1ccc(-c2ccccc2)cc1	-	.	108.7	110.8	116.2	?	104.5
SMILES	GASC1 inh	IDH1 R132H inh	T cruzi growth-1	T cruzi growth-2	T cruzi growth-3	NIH3T3 tox	3T3 cytotox 2
Cc1ccc(S(=O)(=O)Nc2ccc3c(c2)C(=O)N([C@H](C)CO)C[C@H](C)[C@@H](CN(C)S(=O)(=O)c2ccccc2)OCCCC[C@H](C)O3)cc1	-	-	-	.	.	.	.
O=C1C(=O)N(Cc2ccco2)C(c2cccs2)C1C(=O)c1cccs1 (stereo unspecified)	.	-	.	.	.	.	.
C[C@@H]1CN([C@H](C)CO)S(=O)(=O)c2ccc(C#CC(C)(C)O)cc2O[C@H]1CN(C)Cc1ccccc1	.	.	-	.	.	.	.
CC(C)NC(=O)Nc1ccc2c(c1)CC(=O)N([C@H](C)CO)C[C@H](C)[C@@H](CN(C)Cc1ccncc1)O2	-	-	.	.	.	.	.
COc1ccc(S(=O)(=O)N[C@H]2C=C[C@@H](CC(=O)N3CCN(c4ccccc4)CC3)O[C@@H]2CO)cc1	-	-	-	.	.	.	.
CN(CC(=O)Nc1cccc2ccccc12)S(=O)(=O)c1ccc(F)cc1	.	-	.	.	.	.	.
Cc1cc(C(=O)Nc2cccc3c2O[C@@H](CN(C)C)[C@H](C)CN([C@H](C)CO)C3=O)n(C)n1	-	-	-	.	.	.	.
Cc1ccccc1OCC(=O)Nc1cc(-c2nc3ccccc3s2)ccc1Cl	.	-	.	.	.	.	.
CC(C)CC#Cc1ccc2c(c1)O[C@@H](CN(C)Cc1ccccn1)[C@H](C)CN([C@@H](C)CO)S2(=O)=O	-	-	131	109	-	-	103
NC(=O)CN(c1ccccc1)S(=O)(=O)c1ccc(F)cc1	.	-	.	.	.	.	.
C[C@H]1CN([C@@H](C)CO)S(=O)(=O)c2ccc(C#CCC3CCCC3)cc2O[C@@H]1CN(C)C(=O)CN(C)C	-	-	-	.	.	.	.
Cc1cc(C)c2nc(-c3ccccn3)cc(C(=O)Nc3cccc(Cn4cccn4)c3)c2c1	.	-	.	.	.	.	.
C[C@@H]1CCCCO[C@H](CN(C)S(=O)(=O)c2ccc(Cl)cc2)[C@@H](C)CN([C@H](C)CO)C(=O)c2cc(NC(=O)C3CCCCC3)ccc2O1	-	-	-	.	.	.	.
COc1ccc(S(=O)(=O)Nc2ccc3c(c2)C(=O)N([C@H](C)CO)C[C@H](C)[C@@H](CN(C)S(=O)(=O)c2cccs2)OCCCC[C@H](C)O3)cc1	-	.	-	.	.	.	.
O=C1CC(=Nc2ccc(F)c(C(F)(F)F)c2)c2ccccc2C1=O	.	-	.	.	.	.	.
C[C@H](CO)N1C[C@H](C)[C@H](CN(C)Cc2ccc(C(F)(F)F)cc2)Oc2c(NC(=O)c3ccc(-c4nccs4)cc3)cccc2C1=O	-	.	?	108	-	-	-
NC(=O)c1c(NC(=O)C2CC(=O)N(c3ccc(Cl)cc3)C2)sc2c1CCCC2 (stereo unspecified)	.	-	.	.	.	.	.
Cc1noc(C)c1NC(=O)N(C)C[C@@H]1Oc2ccc(N(C)C)cc2C(=O)N([C@H](C)CO)C[C@H]1C	-	.	106.4	-	-	-	-
